According to paper PMC12118959 (Toxicological Sciences, 2025):
Counter-ions that a name gives are not always drawn.

What was measured:
3D ECTs [1] = test: Contractility; type: cell-based, human; settings: for MEC (minimum effective concentration), active force: serum-free, paced at 1 Hz, 15 min per concentration
Method in brief: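 Tissues were built from iCell cardiomyocytes plus human ventricular cardiac fibroblasts in hydrogel on Biowire II wires. After 30 min chamber equilibration, a 30-s baseline video was recorded, then a second one 10 min after a medium-pipetting step. Test compound in DMSO was added cumulatively at 3 or 4 rising concentrations (final DMSO 0.001–0.1%), 15 min each, with a 30-s video per concentration. n=6–9 tissues, one compound per tissue.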

NaV1.5 = settings: read-out: NaV1.5 IC50; ref Wang et al. 2010; cited from earlier work
2D hiPSC-CMs [2] = test: Motion-field imaging contractility; type: cell-based, human; settings: for MEC (minimum effective concentration), maximum contraction speed: serum-containing medium, concentration for 1.08-fold increase or 0.92-fold decrease
Method in brief: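 Thawed iCell hiPSC-CMs were re-plated on day 7 onto a ~3 mm fibronectin spot and cultured 5–9 days at 37°C, 5% CO2, with serum-containing medium overnight before recording. Phase-contrast video at 4x, 150 frames/s, analysed by block-matching. After sham baseline, cumulative additions from 1,000-fold DMSO stocks (final DMSO 0.1–0.4% v/v), 15 min each, 10-s videos; 4–5 wells. MEC by four-parameter log fit, 1.08/0.92-fold cutoffs.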

CaV1.2 = settings: read-out: CaV1.2 IC50; ref Ando et al. 2017; cited from earlier work
hERG = settings: read-out: hERG IC50; ref Sube and Ertel 2017; cited from earlier work
2D hiPSC-CMs [3] = settings: ref Okai et al. 2020; cited from earlier work
3D ECTs [4] = settings: read-out: EC50, positive inotropic effect; same 3D ECT model; ref Feric et al. 2019; cited from earlier work
aligned hiPSC-CMs = settings: ref Satsuka et al. 2024; cited from earlier work

Question: With `CC(C)NCC(O)COc1cccc2ccccc12` (racemic) [Propranolol, (±)-propranolol hydrochloride] as the molecule, how does the “MEC (minimum effective concentration), active force” value (3D ECTs [1]) read?
Answer: 3.0 µM

Question: What about the “MEC (minimum effective concentration), active force” value (3D ECTs [1]; listed as propranolol) of the same molecule?
Answer: ~3 µM

Question: And the IC50 (NaV1.5)?
Answer: 3000 nM

Question: Which “MEC (minimum effective concentration), maximum contraction speed” value (2D hiPSC-CMs [2]) does the source give for `Nc1cc(-c2ccncc2)c[nH]c1=O` [Amrinone, amrinone] here?
Answer: >100 µM

Question: With `CC(=O)Oc1ccccc1C(=O)O` [Aspirin, acetylsalicylic acid] as the molecule, how does the “Concentration up to which no effect on active force was observed” value (“Concentration up to which no effect” for short) (3D ECTs [1]) read?
Answer: 300 µM

Question: And the “MEC (minimum effective concentration), active force” value (3D ECTs [1])?
Answer: >300 µM

Question: What about the “MEC (minimum effective concentration), maximum contraction speed” value (2D hiPSC-CMs [2]) of the same molecule?
Answer: >300 µM

Question: With `C[C@H](CS)C(=O)N1CCC[C@H]1C(=O)O` [Captopril, captopril] as the molecule, how does the “Concentration up to which no effect” value (3D ECTs [1]) read?
Answer: 100 µM

Question: What about the “MEC (minimum effective concentration), active force” value (3D ECTs [1]) of the same molecule?
Answer: >100 µM

Question: And the “MEC (minimum effective concentration), maximum contraction speed” value (2D hiPSC-CMs [2])?
Answer: >100 µM

Question: For `CN/C(=N/CCSCc1nc[nH]c1C)NC#N` [Cimetidine, cimetidine], which “Concentration up to which no effect” value (3D ECTs [1]) is on record?
Answer: 100 µM

Question: And the “MEC (minimum effective concentration), active force” value (3D ECTs [1])?
Answer: >100 µM

Question: And the “MEC (minimum effective concentration), maximum contraction speed” value (2D hiPSC-CMs [2])?
Answer: >100 µM

Question: Which “MEC (minimum effective concentration), active force” value (3D ECTs [1]) does the source give for `COc1ccc(Cl)cc1C(=O)NCCc1ccc(S(=O)(=O)NC(=O)NC2CCCCC2)cc1` [Glibenclamide, glyburide] here?
Answer: >100 µM

Question: What about the “MEC (minimum effective concentration), maximum contraction speed” value (2D hiPSC-CMs [2]) of the same molecule?
Answer: >100 µM

Question: For `O=C(CCCN1CCC(O)(c2ccc(Cl)cc2)CC1)c1ccc(F)cc1` [Haloperidol, haloperidol], which “MEC (minimum effective concentration), active force” value (3D ECTs [1]) is on record?
Answer: 0.30 µM

Question: What about the “Concentration at which irregular beating was induced” value (2D hiPSC-CMs [2]) of the same molecule?
Answer: above 0.10 µM

Question: And the “MEC (minimum effective concentration), maximum contraction speed” value (2D hiPSC-CMs [2])?
Answer: >0.10 µM

Question: What about the IC50 (CaV1.2) of the same molecule?
Answer: 1300 nM

Question: With `CC(C)NCC(O)c1ccc(O)c(O)c1` (stereo not shown) [Isoproterenol, isoproterenol] as the molecule, how does the “MEC, positive inotropic effect (active force)” value (3D ECTs [1]) read?
Answer: below 0.1 nM

Question: What about the “MEC (minimum effective concentration), active force” value (3D ECTs [1]) of the same molecule?
Answer: <0.00010 µM

Question: And the “MEC, positive inotropic effect (maximum contraction speed)” value (2D hiPSC-CMs [2])?
Answer: 0.35 nM

Question: Which results are given for `Cc1ccc(N(CC2=NCCN2)c2cccc(O)c2)cc1` [Phentolamine, phentolamine hydrochloride]?
Answer: Concentration up to which no effect on active force was observed (3D ECTs [1]): 3.0 µM; MEC (minimum effective concentration), maximum contraction speed (2D hiPSC-CMs [2]): >0.30 µM; IC50 (hERG): 850 nM

Question: With `COc1ccc(-c2nc3ccc(C4=NNC(=O)CC4C)cc3[nH]2)cc1` (stereo not shown) [Pimobendan, pimobendan] as the molecule, how does the “MEC (minimum effective concentration), maximum contraction speed” value (2D hiPSC-CMs [2]) read?
Answer: >60 µM

Question: With `CC[C@H](C)C(=O)O[C@H]1C[C@H](O)C=C2C=C[C@H](C)[C@H](CC[C@@H](O)C[C@@H](O)CC(=O)O)[C@H]21` [Pravastatin, pravastatin] as the molecule, how does the “Concentration up to which no effect” value (3D ECTs [1]) read?
Answer: 100 µM

Question: And the “MEC (minimum effective concentration), active force” value (3D ECTs [1])?
Answer: >100 µM

Question: And the “MEC (minimum effective concentration), maximum contraction speed” value (2D hiPSC-CMs [2])?
Answer: >100 µM

Question: For `CCOc1ccccc1OCCN[C@H](C)Cc1ccc(OC)c(S(N)(=O)=O)c1` [Tamsulosin, tamsulosin], which “Concentration up to which no effect” value (3D ECTs [1]) is on record?
Answer: 1.0 µM

Question: What about the “MEC (minimum effective concentration), active force” value (3D ECTs [1]) of the same molecule?
Answer: 3.0 µM

Question: What about the “MEC (minimum effective concentration), maximum contraction speed” value (2D hiPSC-CMs [2]) of the same molecule?
Answer: >3.0 µM

Question: What does the source list for `CN(C)C/C=C(/c1ccc(Br)cc1)c1cccnc1` [Zimelidine, zimelidine]?
Answer: Concentration up to which no effect on active force was observed (3D ECTs [1]): 3.0 µM; MEC (minimum effective concentration), maximum contraction speed (2D hiPSC-CMs [2]): >0.10 µM

Question: With `CC(CCc1ccc(O)cc1)NCCc1ccc(O)c(O)c1` (stereo not shown) [dobutamine] as the molecule, how does the “Inotropic effect in 2D hiPSC-CMs (previous study)” value (2D hiPSC-CMs [3]) read?
Answer: positive inotropic effect

Question: For `Cc1[nH]c(=O)c(C#N)cc1-c1ccncc1` [milrinone], which EC50 (3D ECTs [4]) is on record?
Answer: 1.6 nM

Question: What about the “Inotropic effect in aligned hiPSC-CMs” value (aligned hiPSC-CMs) of the same molecule?
Answer: remained undetectable
